Legend:
H460 NSCLC cell line = assay: Annexin V/PI flow cytometry cell viability; type: cell-based; details: H460, increasing concentrations, 48 hours
H460 cells [1] = assay: Combination index analysis with cisplatin or etoposide; type: cell-based; details: H460, 48 hours, all fractions of cells affected
How it was run: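 H460 cells plated at 1 × 10⁴ cells/cm² for 24 h, then treated concurrently with increasing concentrations of cisplatin or etoposide plus test compound (DMSO stock) for 48 h. Adherent and non-adherent cells were collected and stained with annexin V-FITC/PI, then read by flow cytometry. The combination index was derived by Chou–Talalay analysis across fractions of cells affected.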

Human RPA = Human RPA (Homo sapiens, UniProt P27694); assay: EMSA of RPA binding to 5'-32P-labeled 34-base ssDNA; details: for inhibition of RPA DNA binding in vitro (in words): EMSA
Sequence of Human RPA (P27694 whole entry): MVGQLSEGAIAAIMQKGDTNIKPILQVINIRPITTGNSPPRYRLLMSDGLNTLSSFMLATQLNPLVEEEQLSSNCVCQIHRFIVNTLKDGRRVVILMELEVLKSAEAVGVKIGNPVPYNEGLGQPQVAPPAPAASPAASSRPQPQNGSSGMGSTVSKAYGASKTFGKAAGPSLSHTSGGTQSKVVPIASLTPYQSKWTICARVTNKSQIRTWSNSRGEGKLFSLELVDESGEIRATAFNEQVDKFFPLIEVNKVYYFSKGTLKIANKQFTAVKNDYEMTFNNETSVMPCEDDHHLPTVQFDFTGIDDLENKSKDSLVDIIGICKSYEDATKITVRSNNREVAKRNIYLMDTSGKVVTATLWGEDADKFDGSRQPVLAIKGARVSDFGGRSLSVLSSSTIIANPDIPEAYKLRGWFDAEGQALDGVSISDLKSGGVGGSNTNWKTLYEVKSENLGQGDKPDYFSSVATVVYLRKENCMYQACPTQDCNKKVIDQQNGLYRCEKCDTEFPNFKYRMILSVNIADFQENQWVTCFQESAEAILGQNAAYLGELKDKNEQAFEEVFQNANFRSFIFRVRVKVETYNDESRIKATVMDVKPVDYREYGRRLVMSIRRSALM
Sequence of Human RPA (P15927 whole entry partner): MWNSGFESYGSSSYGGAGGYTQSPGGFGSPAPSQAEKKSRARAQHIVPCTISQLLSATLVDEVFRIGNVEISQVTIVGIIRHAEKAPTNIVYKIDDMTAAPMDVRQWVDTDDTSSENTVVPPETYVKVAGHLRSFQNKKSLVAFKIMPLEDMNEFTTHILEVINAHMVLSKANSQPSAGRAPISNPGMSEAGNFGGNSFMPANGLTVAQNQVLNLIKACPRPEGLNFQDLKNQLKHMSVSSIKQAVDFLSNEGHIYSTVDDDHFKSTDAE
Sequence of Human RPA (P35244 whole entry partner): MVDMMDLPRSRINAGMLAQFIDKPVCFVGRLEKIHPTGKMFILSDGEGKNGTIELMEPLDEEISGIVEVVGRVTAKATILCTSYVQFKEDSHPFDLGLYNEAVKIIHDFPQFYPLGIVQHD
How it was run: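 Purified human RPA (25 nM) with 25 nM 5'-32P-labelled 34-base DNA in 20 µL reactions; test compound dissolved in DMSO. Bound and free DNA were resolved by electrophoretic mobility shift.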

RPA in H460 cells = assay: Indirect immunofluorescence of RPA p34; type: cell-based; details: H460, 50 µM, 3 hours, versus vehicle
How it was run: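 H460 cells on chamber slides got test compound or vehicle for 3 h. They were fixed in 4% paraformaldehyde (25 °C, 3 min) and permeabilised in 0.2% Triton X-100 (2 min, 4 °C), then blocked in 15% FBS for 1 h. Staining: anti-RPA p34 (1:500, 1 h), Alexa Fluor-594 anti-mouse (1:300, 1 h), then 300 nM DAPI. Imaged by fluorescence microscopy; staining quantified by image analysis.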

[2] = test system: Xeroderma Pigmentosum Group A protein (XPA); assay: XPA DNA binding in an ELISA format; details: data not shown
[3] = test system: peripheral blood mononuclear cells (PBMCs); assay: Cytotoxicity in freshly isolated PBMCs; type: cell-based; details: freshly isolated non-cancerous cells, data not shown
[4] = test system: RPA foci / DNA-PKcs phosphorylation; assay: Etoposide-induced RPA foci and DNA-PKcs serine 2056 phosphorylation; type: cell-based; details: co-treatment with etoposide
H460 cells [5] = assay: Cell cycle distribution; type: cell-based
How it was run: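 H460 cells arrested with 0.8 µg/mL nocodazole for 12 h, washed, then given vehicle or 100 µM test compound for 4, 8 or 12 h; asynchronous cells treated 3 h. 10 µM BrdU added for final 2 h (released) or final hour (asynchronous). Fixed in 70% EtOH; PI 1 µg/mL with RNaseA; DNA denatured in 2 M HCl; anti-BrdU then AlexaFluor 488 secondary; FL2-A (PI) and FL1 (BrdU) flow read-out.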

| Structure (SMILES) | PI staining (membrane integrity) (H460 NSCLC cell line) | annexin V staining (apoptosis) (H460 NSCLC cell line) | interaction with etoposide (combination index analysis) (H460 cells [1]) | competition of RPA from pre-bound DNA (Human RPA; data not shown) | intensity of RPA staining (RPA in H460 cells) | effect on XPA binding [2] | cytotoxic activity in PBMCs [3] | etoposide-induced RPA foci and DNA-PKcs phosphorylation on co-treatment [4] | BrdU incorporation after release from nocodazole arrest (H460 cells [5]; H460, 100 µM, 10 µM BrdU final 2 hours) | S-phase entry after release from nocodazole G2 arrest (H460 cells [5]; H460, 100 µM, 12 hours post release) | BrdU incorporation in asynchronous cells (H460 cells [5]; H460, 3 hours treatment, BrdU final hour) | cell cycle distribution (H460 cells [5]; H460, 48 hours) | inhibition of RPA DNA binding in vitro (in words) (Human RPA) |
| --- | --- | --- | --- | --- | --- | --- | --- | --- | --- | --- | --- | --- | --- |
| CCOc1ccc2cc(C3CC(c4ccc(Br)cc4)=NN3C(=O)CCC(=O)O)c(Cl)nc2c1 (centres unmarked) [TDRL-505] | concentration dependent increase | Minimal annexin V staining | synergistic activity | unable to compete RPA away from DNA | decrease in the intensity of RPA staining | no inhibitory activity was observed | minimal cytotoxic activity | slight increase | no BrdU incorporation was observed | did not enter S-phase | small but distinct differences | increase in the proportion of cells in G1-phase |  |
| CCN(CC)c1ccc(C2CC(c3ccc(Br)cc3)=NN2C(=O)CCC(=O)O)cc1 (centres unmarked) [TDRL-518] |  |  |  |  |  |  |  |  |  |  |  |  | no inhibition |
| COc1ccc(-c2nn(-c3ccccc3)cc2C2CC(c3ccc(Br)cc3)=NN2C(=O)CCC(=O)O)cc1 (centres unmarked) [TDRL-523] |  |  |  |  |  |  |  |  |  |  |  |  | modest in vitro RPA inhibition |
